From ChEMBL document CHEMBL5042537, “Synthesis and Characterization of 5-(2-Fluoro-4-[11C]methoxyphenyl)-2,2-dimethyl-3,4-dihydro-2H-pyrano[2,3-b]pyridine-7-carboxamide as a PET Imaging Ligand for Metabotropic Glutamate Receptor 2” (J Med Chem, 2022)
Active and inactive are the calls of the source. No cut-off for these calls is given here.

What was measured:
[1] = Permeability of the compound in Sprague-Dawley rat brain striatum at 1 to 30 mins by CT scan; type: ADME, tissue-based; conditions: time 1-30 min
How it was run: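 Male Sprague–Dawley rats under isoflurane anaesthesia were injected iv via tail vein with the [11C] tracer (63.0–87.3 MBq). Dynamic PET ran for 60 min, reconstructed by MLEM, with a CT scan for attenuation correction. Striatal SUV time-activity curves were derived, and images were summed over 1–30 min.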

[2] = Drug metabolism in Cynomolgus monkey plasma assessed as parent compound remaining pretreated with 4-(4-fluorophenyl)-5-((1-methyl-1H-pyrazol-3-yl)methoxy)picolinamide at 1 mg/kg, iv for 20 mins before administration of tracer injection measured after 30 mins by CT scan; type: ADME, organism-based, Macaca fascicularis; conditions: read-out: Stability
How it was run: (§1)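 Cynomolgus monkey (female, 5.0 kg) given tracer as a 3 min iv infusion, with blocker 1.0 mg/kg iv 20 min before. Plasma samples from 5–120 min were analysed by automated column-switching radioHPLC (capture column, then C18 with acetonitrile:0.1 M ammonium formate 45:55, 0.1% TFA). Eluate was collected in 1 min fractions and gamma-counted to give percent parent.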

[3] = Drug uptake in Sprague-Dawley rat brain striatum mGlr2 rich region by CT scan; type: ADME, tissue-based; conditions: in vivo
How it was run: (§2)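 Male Sprague–Dawley rats (285–421 g) under isoflurane received [11C] tracer (63.0–87.3 MBq) iv via tail vein, followed by 60 min dynamic PET with CT for attenuation correction. Blockers were given iv 1 or 20 min before tracer, at 0.5 mg/kg (10% ethanol/5% Tween-80/saline) or 0.2 mg/kg (10% DMSO/5% Tween-20/PBS). Regional accumulation was taken over 2–30 min and compared with baseline scans.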

[4] = Drug uptake in Sprague-Dawley rat brain thalamus mGlr2 rich region by CT scan; type: ADME, tissue-based; conditions: in vivo; how it was run: as §2
[5] = Drug uptake in Sprague-Dawley rat brain cortex mGlr2 rich region by CT scan; type: ADME, tissue-based; conditions: in vivo; how it was run: as §2
[6] = Drug uptake in Sprague-Dawley rat brain hypothalamus mGlr2 rich region by CT scan; type: ADME, tissue-based; conditions: in vivo; how it was run: as §2
[7] = Drug uptake in Sprague-Dawley rat brain hippocampus mGlr2 rich region by CT scan; type: ADME, tissue-based; conditions: in vivo; how it was run: as §2
[8] = Drug uptake in Sprague-Dawley rat brain cerebellum mGlr2 rich region by CT scan; type: ADME, tissue-based; conditions: in vivo; how it was run: as §2
[9] = Drug uptake in Sprague-Dawley rat brain cortex mGlr2 rich region assessed as decrease in drug accumulation pretreated with 4-(4-fluorophenyl)-5-((1-methyl-1H-pyrazol-3-yl)methoxy)picolinamide at 0.5 mg/kg, iv for 1 min before administration of tracer injection by CT scan; type: ADME, organism-based; conditions: in vivo; how it was run: as §2
[10] = Drug uptake in Sprague-Dawley rat brain thalamus mGlr2 rich region assessed as decrease in drug accumulation pretreated with 4-(4-fluorophenyl)-5-((1-methyl-1H-pyrazol-3-yl)methoxy)picolinamide at 0.5 mg/kg, iv for 1 min before administration of tracer injection by CT scan; type: ADME, organism-based; conditions: in vivo; how it was run: as §2
[11] = Drug uptake in Sprague-Dawley rat brain striatum mGlr2 rich region assessed as decrease in drug accumulation pretreated with 4-(4-fluorophenyl)-5-((1-methyl-1H-pyrazol-3-yl)methoxy)picolinamide at 0.5 mg/kg, iv for 1 min before administration of tracer injection by CT scan; type: ADME, organism-based; conditions: in vivo, pooled result: one value given for 4 cell lines, strains, targets or settings; how it was run: as §2
[12] = Drug uptake in Sprague-Dawley rat brain hypothalamus mGlr2 rich region assessed as decrease in drug accumulation pretreated with 4-(8-bromo-2-oxo-2,3-dihydro-1H-benzo[b][1,4]diazepin-4-yl)picolinonitrile at 0.2 mg/kg, iv for 1 min before administration of tracer injection by CT scan; type: ADME, organism-based; conditions: in vivo; how it was run: as §2
[13] = Drug uptake in Sprague-Dawley rat brain […] rich region assessed as decrease in drug accumulation pretreated with 4-(8-bromo-2-oxo-2,3-dihydro-1H-benzo[b][1,4]diazepin-4-yl)picolinonitrile at 0.2 mg/kg, iv for 1 min before administration of tracer injection by CT scan; type: ADME, organism-based; conditions: in vivo; how it was run: as §2
[14] = Drug uptake in Sprague-Dawley rat brain striatum mGlr2 rich region assessed as decrease in drug accumulation pretreated with 4-(8-bromo-2-oxo-2,3-dihydro-1H-benzo[b][1,4]diazepin-4-yl)picolinonitrile at 0.2 mg/kg, iv for 1 min before administration of tracer injection by CT scan; type: ADME, organism-based; conditions: in vivo; how it was run: as §2
[15] = Drug uptake in Sprague-Dawley rat brain thalamus mGlr2 rich region assessed as decrease in drug accumulation pretreated with 4-(8-bromo-2-oxo-2,3-dihydro-1H-benzo[b][1,4]diazepin-4-yl)picolinonitrile at 0.2 mg/kg, iv for 1 min before administration of tracer injection by CT scan; type: ADME, organism-based; conditions: in vivo; how it was run: as §2
[16] = Drug uptake in Sprague-Dawley rat brain hippocampus mGlr2 rich region assessed as decrease in drug accumulation pretreated with 4-(8-bromo-2-oxo-2,3-dihydro-1H-benzo[b][1,4]diazepin-4-yl)picolinonitrile at 0.2 mg/kg, iv for 1 min before administration of tracer injection by CT scan; type: ADME, organism-based; conditions: in vivo; how it was run: as §2
[17] = Drug uptake in Sprague-Dawley rat brain cerebellum mGlr2 rich region assessed as decrease in drug accumulation pretreated with 4-(8-bromo-2-oxo-2,3-dihydro-1H-benzo[b][1,4]diazepin-4-yl)picolinonitrile at 0.2 mg/kg, iv for 1 min before administration of tracer injection by CT scan; type: ADME, organism-based; conditions: in vivo; how it was run: as §2
[18] = Drug uptake in Sprague-Dawley rat brain cerebellum mGlr2 rich region assessed as decrease in drug accumulation pretreated with 4-(8-bromo-2-oxo-2,3-dihydro-1H-benzo[b][1,4]diazepin-4-yl)picolinonitrile at 0.2 mg/kg, iv for 20 min before administration of tracer injection by CT scan; type: ADME, organism-based; conditions: in vivo; how it was run: as §2
[19] = Drug uptake in Sprague-Dawley rat brain striatum mGlr2 rich region assessed as decrease in drug accumulation pretreated with 4-(8-bromo-2-oxo-2,3-dihydro-1H-benzo[b][1,4]diazepin-4-yl)picolinonitrile at 0.2 mg/kg, iv for 20 min before administration of tracer injection by CT scan; type: ADME, organism-based; conditions: in vivo; how it was run: as §2
[20] = Drug uptake in Sprague-Dawley rat brain thalamus mGlr2 rich region assessed as decrease in drug accumulation pretreated with 4-(8-bromo-2-oxo-2,3-dihydro-1H-benzo[b][1,4]diazepin-4-yl)picolinonitrile at 0.2 mg/kg, iv for 20 min before administration of tracer injection by CT scan; type: ADME, organism-based; conditions: in vivo, pooled result: one value given for 4 cell lines, strains, targets or settings; how it was run: as §2
[21] = Drug metabolism in Cynomolgus monkey plasma assessed as retention time of metabolite by measuring pretreated with 4-(4-fluorophenyl)-5-((1-methyl-1H-pyrazol-3-yl)methoxy)picolinamide at 1 mg/kg, iv for 20 min before administration of tracer injection by CT scan; type: ADME, organism-based, Macaca fascicularis; conditions: in vivo; how it was run: as §1
[22] = Drug metabolism in Cynomolgus monkey plasma assessed as parent compound remaining pretreated with 4-(4-fluorophenyl)-5-((1-methyl-1H-pyrazol-3-yl)methoxy)picolinamide at 1 mg/kg, iv for 20 mins before administration of tracer injection measured after 120 mins by CT scan; type: ADME, organism-based, Macaca fascicularis; conditions: read-out: Stability; how it was run: as §1
[23] = Permeability of the compound across blood brain barrier in Sprague-Dawley rat after 4 mins by CT scan; type: ADME, tissue-based
How it was run: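 Male Sprague–Dawley rats (285–421 g) under isoflurane (1.0–1.5%) in oxygen. [11C]tracer (63.0–87.3 MBq) given iv via tail-vein catheter. Dynamic PET ran 60 min from injection, followed by CT for anatomy and attenuation correction. Data were reconstructed by MLEM into 24 frames. Regional brain uptake was expressed as SUV time-activity curves.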

[24] = target: T1, Metabotropic glutamate receptor 2 (Homo sapiens, UniProt Q14416); assay: Binding affinity to human recombinant mGlur2 assessed as inhibition constant by cAMP Glosensor assay
Target sequence in this assay (Q14416 whole entry): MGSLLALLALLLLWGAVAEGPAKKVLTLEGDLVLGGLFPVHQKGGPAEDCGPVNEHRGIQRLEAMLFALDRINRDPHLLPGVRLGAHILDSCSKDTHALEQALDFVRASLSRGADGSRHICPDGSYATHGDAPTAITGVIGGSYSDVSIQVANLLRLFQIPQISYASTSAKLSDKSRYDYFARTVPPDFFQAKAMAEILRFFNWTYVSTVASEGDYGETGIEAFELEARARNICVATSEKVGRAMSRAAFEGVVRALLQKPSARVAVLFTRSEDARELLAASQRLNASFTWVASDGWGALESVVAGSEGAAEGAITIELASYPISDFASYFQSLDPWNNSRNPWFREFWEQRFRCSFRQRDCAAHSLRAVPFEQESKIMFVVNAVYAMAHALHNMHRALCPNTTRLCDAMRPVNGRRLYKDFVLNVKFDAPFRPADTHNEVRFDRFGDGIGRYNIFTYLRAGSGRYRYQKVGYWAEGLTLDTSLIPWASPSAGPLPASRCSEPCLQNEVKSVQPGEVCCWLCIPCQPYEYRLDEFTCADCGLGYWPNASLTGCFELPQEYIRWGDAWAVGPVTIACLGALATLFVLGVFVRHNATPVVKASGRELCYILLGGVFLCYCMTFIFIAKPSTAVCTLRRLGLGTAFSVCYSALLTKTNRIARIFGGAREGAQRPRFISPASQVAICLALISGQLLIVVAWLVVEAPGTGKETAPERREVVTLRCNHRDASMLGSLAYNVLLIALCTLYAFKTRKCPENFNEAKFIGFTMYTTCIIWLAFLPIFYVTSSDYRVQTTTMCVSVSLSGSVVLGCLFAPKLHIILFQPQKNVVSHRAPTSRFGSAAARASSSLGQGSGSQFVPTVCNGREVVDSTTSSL

[25] = target: T1, Metabotropic glutamate receptor 2; assay: Negative allosteric modulation activity at human recombinant mGlur2 at 30 nM by cAMP Glosensor assay; type: functional; conditions: filed as negative allosteric modulator
How it was run: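 Flp-In T-REx-293 cells with tetracycline-inducible mGluR2 (induced with 1 μg/mL tetracycline) were transfected with pGloSensor-21F and plated at 15,000 cells/well in BME with 1% dialyzed FBS. Split-luciferase cAMP read-out was taken with 0.1 μM isoproterenol and increasing L-glutamate. Glutamate curves were fitted to an allosteric operational model; three independent assays in triplicate.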
Target sequence in this assay (Q14416 19-872 limits assumed): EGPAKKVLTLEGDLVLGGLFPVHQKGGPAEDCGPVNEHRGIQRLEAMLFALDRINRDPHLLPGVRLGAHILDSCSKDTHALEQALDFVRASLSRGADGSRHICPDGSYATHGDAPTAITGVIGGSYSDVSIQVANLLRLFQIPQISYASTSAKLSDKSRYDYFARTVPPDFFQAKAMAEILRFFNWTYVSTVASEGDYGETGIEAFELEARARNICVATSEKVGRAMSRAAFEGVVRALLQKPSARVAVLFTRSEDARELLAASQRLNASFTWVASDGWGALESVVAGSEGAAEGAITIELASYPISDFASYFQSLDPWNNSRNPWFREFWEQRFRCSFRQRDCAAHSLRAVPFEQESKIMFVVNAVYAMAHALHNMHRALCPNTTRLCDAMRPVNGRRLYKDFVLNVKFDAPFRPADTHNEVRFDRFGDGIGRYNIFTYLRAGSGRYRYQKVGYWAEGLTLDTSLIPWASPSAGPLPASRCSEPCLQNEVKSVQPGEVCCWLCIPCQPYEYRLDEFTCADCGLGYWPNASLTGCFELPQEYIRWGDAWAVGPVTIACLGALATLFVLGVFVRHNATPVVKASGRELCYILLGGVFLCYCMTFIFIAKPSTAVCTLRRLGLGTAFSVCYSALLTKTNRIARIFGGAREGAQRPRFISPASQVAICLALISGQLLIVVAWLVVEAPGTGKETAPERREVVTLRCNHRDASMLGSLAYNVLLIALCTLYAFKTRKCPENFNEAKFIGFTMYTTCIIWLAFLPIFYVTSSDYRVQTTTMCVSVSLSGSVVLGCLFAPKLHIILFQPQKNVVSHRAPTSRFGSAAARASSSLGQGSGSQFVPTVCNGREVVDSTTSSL

[26] = Lipophilicity, LogD at pH 7.4 of the compound by shake flask method; type: physicochemical; conditions: buffer
How it was run: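 Shake-flask method: 0.1 mg compound in n-octanol/PBS pH 7.4 (1.0 mL each), vortexed 1 min and shaken at 37 °C overnight. Each phase was quantified by HPLC peak area at 254 nm, and LogD = log(octanol/PBS). Run at least three times.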

[27] = Stability of the compound in rat plasma measured at 60 min; type: ADME, cell-free; conditions: read-out: Stability
How it was run: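 Compound (2.5 μL of 1 mM DMSO stock) was incubated in 100 μL rat serum at 37 °C for 60 min, then quenched with ice-cold acetonitrile and centrifuged. Supernatant was analysed by HPLC against an internal standard. Stability = peak area at 60 min / peak area at 0 min × 100%; at least three repeats.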

[28] = Stability of the compound in rat liver microsome measured at 60 min; type: ADME; conditions: liver microsomes, read-out: Stability
How it was run: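 Compound (1.5 μL of 1 mM DMSO stock) in PBS was preincubated at 37 °C, then Sprague–Dawley rat liver microsomes and NADPH (10 mM stock) were added. After 60 min at 37 °C, reactions were quenched with cold acetonitrile and analysed by HPLC against an internal standard. Stability = 60 min/0 min peak area × 100%; at least three repeats.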

## [11CH3]Oc1cc(CN2CCc3c(-c4ccc(F)cc4F)cc(C(N)=O)nc3C2)ccn1
[1]
  SUVmax: 1.7

## CC1(C)CCc2c(-c3ccc(O[11CH3])cc3F)cc(C(N)=O)nc2O1
[2]
  remaining at 20 min: 53%
[3]
  Drug uptake: Active
[4]
  Drug uptake: Active
[5]
  Drug uptake: Active
[6]
  Drug uptake: Active
[7]
  Drug uptake: Active
[8]
  Drug uptake: Active
[9]
  Drug uptake: 38.5%
[10]
  Drug uptake: 17.1%
[11]
  Drug uptake: 22.4%
[12]
  Drug uptake: 42.6%
[13]
  Drug uptake: 39.6%
[14]
  Drug uptake: 41.7%
[15]
  Drug uptake: 41.7%
[16]
  Drug uptake: 41.7%
[17]
  Drug uptake: 39.6%
[18]
  Drug uptake: 15.2%
[19]
  Drug uptake: 11.1%
[20]
  Drug uptake: 12.7%
[21]
  Retention_time: 2 min
[22]
  remaining at 20 min: 24.8%
[23]
  SUV: 7.5

## CC1(C)CCc2c(-c3ccc(F)cc3F)cc(C(N)=O)nc2O1
[24]
  Ki: 59 nM
[25]
  Activity: Active
[26]
  logD: 2.81
[27]
  remaining at 1 h: 95.3%
[28]
  remaining at 1 h: 94.5%

## COc1ccc(-c2cc(C(N)=O)nc3c2CCC(C)(C)O3)c(F)c1
[26]
  logD: 2.94
[27]
  remaining at 1 h: 94.5%
[28]
  remaining at 1 h: 47.8%

## Cn1ccc(COc2cnc(C(N)=O)cc2-c2ccc(O[11CH3])cc2F)n1
[1]
  SUVmax: 1.2
